# Assay outcomes from PubChem BioAssay.
# PRMT1 FP inh: PRMT1 methyltransferase inhibitors, primary screen, biochemical, fluorescence polarization | Protein arginine N-methyltransferase 1 (Homo sapiens), Q99873 | recombinant PRMT1, activity-based probe fluorescence polarization | inhibition, % at 2.79 µM | 370,000 tested, 1.3% active | AID 652257, 2013;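 active = inhibition above about 21% made by adding two undisclosed values, limit read from the data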
# TCR-CD3 inh: inhibitors of human TCR-CD3 interaction, primary screen, biochemical, fluorescence, TAMRA-labeled TCR probe. 360,000 tested, 0.37% active. inhibition, % at 9.4 µM. T-cell receptor (TCR); in the data active = inhibition above about 19%;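 also: recombinant mutant TCR 2C K166C tagged with TAMRA read by polarization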
# ABHD4 inh: ABHD4 inhibitors, primary screen, biochemical, fluorescence polarization, mouse; AID 720543, 2013; 370,000 tested, 0.54% active; purified mABHD4, FP-Rh probe fluorescence polarization; inhibition, % at 8.92 µM; (Lyso)-N-acylphosphatidylethanolamine lipase (Mus musculus), Q8VD66;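 active = inhibition exceeding the mean over every tested compound plus 3 SD, cut at about 30% in these data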
#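 Test system: mABHD4 protein; Read-out basis: % inhibition; Incubation: 45 min + 60 min at 25 °C; Repeats: single replicate; Technique: fluorescence polarization with parallel and perpendicular emission, 525/598 nm; Compound: 8.92 µM, single dose; Benchmarks: full inhibition S159A mutant plus DMSO, zero as sample-well median.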
# HTRA1 inhibitor: HTRA1 serine protease inhibitors, primary screen, biochemical, fluorescence polarization, HTS; 340,000 tested, 0.5% active; recombinant HTRA1, FP-rhodamine activity-based probe; AID 504803, 2011; inhibition, % at 5.96 µM; in the data active = inhibition above about 36%
# Target sequence (Q92743 whole entry, looked up): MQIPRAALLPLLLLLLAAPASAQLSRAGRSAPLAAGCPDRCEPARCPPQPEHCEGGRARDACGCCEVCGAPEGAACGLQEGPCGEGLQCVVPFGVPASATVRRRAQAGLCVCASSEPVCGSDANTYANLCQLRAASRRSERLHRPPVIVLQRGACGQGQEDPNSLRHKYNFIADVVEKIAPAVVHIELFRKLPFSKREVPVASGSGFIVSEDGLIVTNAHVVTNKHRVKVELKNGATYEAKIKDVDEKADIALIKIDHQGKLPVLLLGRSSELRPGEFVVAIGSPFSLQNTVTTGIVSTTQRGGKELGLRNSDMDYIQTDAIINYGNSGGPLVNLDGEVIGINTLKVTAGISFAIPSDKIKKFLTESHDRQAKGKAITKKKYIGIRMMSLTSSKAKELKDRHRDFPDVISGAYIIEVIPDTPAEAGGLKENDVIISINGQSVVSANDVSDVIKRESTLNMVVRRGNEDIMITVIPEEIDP
# SIAE inh: human SIAE inhibitors, primary screen, biochemical, fluorescence polarization, FP-Rh probe, 1536-well HTS | SIAE FP-Rh probe binding | AID 1053197, 2014 | 370,000 tested, 0.69% active | inhibition, % at 9.66 µM | Sialate O-acetylesterase (Homo sapiens), Q9HAT2;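 active = inhibition above a cutoff: mean of compounds within the control limits plus 3 SD of those, cut at about 17% in these data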
# Hits are given with their value; . = inactive; / = no result shown. Compounds with a hit are over-represented: about 2.6% of the library has one in this group of screens.
SMILES,PRMT1 FP inh,TCR-CD3 inh,ABHD4 inh,HTRA1 inhibitor,SIAE inh
CCN(CC)c1ccc(NC2CC(=O)N(CCc3ccc(OC)cc3)C2=O)cc1 (stereo unspecified),.,.,.,54,.
CCCCN(Cc1cc2cc(OC)ccc2[nH]c1=O)C(=O)c1ccco1,24,.,.,.,.
COc1ccc(-n2ccnc(SCC(=O)NC3CCCC3)c2=O)cc1,.,.,.,.,.
O=C(C1COc2ccccc2O1)N1CCCC1 (stereo unspecified),.,.,.,.,.
Cc1cc(C)c(NC(=O)CNC(=O)COC(=O)/C=C/c2cccs2)c(C)c1,.,.,.,.,.
O=C(NCc1cn2ccccc2n1)C1CCC(=O)N(Cc2ccccc2F)C1 (stereo unspecified),.,.,.,.,.
Cc1cccc(-n2nc3c(c2NC(=O)c2ccco2)CS(=O)C3)c1C (stereo unspecified),.,.,.,.,.
CC(C)c1ccc(-c2cc(C(=O)N3CCOCC3)c3cc(Br)ccc3n2)cc1,.,.,.,.,.
Cc1cccc(-n2nc3c(c2NC(=O)c2ccco2)CSC3)c1C,30.3,.,.,.,.
C[C@@H]1ON(C)[C@H]2C[C@H]3c4[nH]c5c(-c6ccc7c(c6)OCO7)cccc5c4CCN3C(=O)[C@@H]12,.,.,.,/,.
C/C=C/C=C\C(=O)Nc1cccc(C2=NOC3(C2)C[C@@H](C(N)=O)N(C(=O)c2cc([N+](=O)[O-])cc([N+](=O)[O-])c2C)C3)c1 (stereo partly specified),24.5,.,.,.,.
O=C(/C=C/c1ccco1)NC(=S)Nc1ccc(C(=O)O)cc1,24.2,.,.,.,.
Nc1nc(=S)c2ncn(C3OC(CO)C(O)C3O)c2[nH]1 (stereo unspecified),23,.,.,.,.
O=C(CCCc1c[nH]c2ccccc12)N1CCN(c2ccc(N3CCOCC3)nn2)CC1,.,.,.,.,19
COc1cc(C2C(C#N)=C(N)Oc3c2c(-c2ccccc2)nn3-c2ccccc2)cc(OC)c1OC (stereo unspecified),.,.,.,.,23.4
O=C(C[C@H]1C/C=C\CC[C@H](Cc2ccc(F)cc2)C(=O)OC[C@H]2CCCN2C1=O)NCCO,.,.,.,.,.
COc1ccc(S(=O)(=O)N2CCC(C(=O)NC3CC3)CC2)cc1OC,.,.,.,.,.
C[C@@H]1O[C@@H](OC[C@H]2O[C@@H](Oc3cc(O)c4c(=O)cc(-c5ccc(O)c(O)c5)oc4c3)[C@H](O)[C@@H](O)[C@@H]2O)[C@H](O)[C@H](O)[C@H]1O,/,/,/,.,/
Cc1cc(C(=O)COC(=O)C2=COCCO2)c(C)n1-c1ccc2c(c1)OCO2,.,.,.,.,17.4
COc1ccc(CCNC(=O)COC(=O)CSc2ccc(C(N)=O)cc2[N+](=O)[O-])cc1OC,22,.,.,.,.
Cc1cc2oc(=O)sc2cc1NS(=O)(=O)c1cccc2cccnc12,53.6,.,.,.,.
Cc1ccc(C)c(-n2sc3ccc(F)cc3c2=O)c1,91.5,.,.,.,.
Cc1cccc(C)c1NC(=O)C1(C)CSCC(=O)N1CC(C)C (stereo unspecified),.,.,.,/,.
CCN(C(=O)COc1cc(=O)n(CC)c2ccccc12)c1cc(Cl)ccc1OC,.,.,.,.,22
CC(=O)OCCCNc1cc(Sc2nc3ccccc3s2)c2nonc2c1[N+](=O)[O-],/,/,/,.,/
SMILES,PRMT1 FP inh,TCR-CD3 inh,ABHD4 inh,HTRA1 inhibitor,SIAE inh
O=C(/C=C(\Nc1cccc(Cl)c1)c1ccccc1)c1ccccc1,.,.,.,/,.
Cc1cccc(CNC(=O)Cn2ccc3cc(S(=O)(=O)N4CCCC4)ccc32)c1,.,.,.,.,.
CC(C)CN(C(=O)COC(=O)c1ccc(Br)cc1)c1c(N)n(Cc2ccccc2)c(=O)[nH]c1=O,.,.,.,.,.
CCOc1ccccc1NC(=O)C(NCCc1ccc(OC)cc1)c1ccccc1 (stereo unspecified),21,.,.,.,.
O=[N+]([O-])c1ccc(C2CC(c3ccccc3)=Nc3ccccc3S2)cc1 (stereo unspecified),78.6,.,.,.,.
O=C(O)CCC(=O)Nc1sc2c(c1C(=O)Nc1cccc3ccccc13)CCCCC2,23.9,.,.,.,.
CON=C(C(=O)NC1C(=O)N2C(C(=O)O)=C(CSc3nc(=O)c(=O)[nH]n3C)CSC12)c1csc(N)n1 (stereo unspecified),21,.,.,.,.
CCCCOC(=O)c1ccc(NC(=O)Nc2ccc(OC)c(OC)c2)cc1,.,.,.,.,20.2
CS(=O)(=O)c1ccccc1C(=O)Nc1ccc(S(=O)(=O)N2CCCC2)cc1,.,.,.,.,.
Cc1cc(C)c(-c2cc(NC(=O)COC(=O)c3ccc(C#N)cc3)n(-c3ccccc3)n2)cc1C,.,.,.,.,.
O=C(CSCc1ccc(Cl)cc1)NCCSCc1ccco1,23,.,.,.,.
COc1ccc(NC(=O)N(C)C[C@H]2Oc3ccc(NC(=O)Nc4c(C)noc4C)cc3C(=O)N([C@H](C)CO)C[C@H]2C)cc1,.,.,.,.,17
O=C(CSCc1c(F)cccc1Cl)NCCSCc1ccco1,.,.,.,.,.
O=C(CSc1nnc(-c2ccccc2)o1)c1nnc(-c2ccccc2)o1,24.1,.,.,.,.
COC(=O)C1=C(C)NC(=O)/C1=C\N(C)C,25,.,.,.,.
O=C1CC[C@@H](O)CCN1CC[C@H](Sc1ccccc1)c1ccccc1,.,.,.,.,.
COc1ccc(C(NC(=O)C(C)C)c2ccc3cccnc3c2O)cc1 (stereo unspecified),.,.,.,.,.
CCn1cc(/C=C/C(=O)Nc2ccn(Cc3c(F)c(F)cc(F)c3F)n2)cn1,22.1,.,.,.,.
C[C@H]1CN([C@@H](C)CO)C(=O)c2cccc(NC(=O)c3cnccn3)c2O[C@@H]1CN(C)S(=O)(=O)c1ccc(F)cc1,/,/,/,.,/
NC(=O)c1sc2nc(-c3cccs3)ccc2c1N,.,.,.,.,.
CCOC(=O)[C@]12CCC=C1N(Cc1ccc3c(c1)OCO3)C(=O)[C@H](CC(=O)N1CCOCC1)C2,.,.,.,/,.
O=C(Nc1ccccc1)Nc1ccc(Cl)c([N+](=O)[O-])c1,.,.,.,.,54
Cc1ccc(C)c(/C=N/Nc2nc3ccccc3c(=O)n2O)c1,24.7,.,.,/,.
CCn1cc(/C=C/C(=O)Nc2ccc(C)cc2Br)cn1,.,.,.,.,.
COc1ccc(C(=O)N2CCN(c3cccc(Cl)c3)CC2)cc1S(=O)(=O)NC1CC1,23.8,.,.,.,.
COC(=O)[C@H](Cc1c[nH]c2ccccc12)NC(=O)NCc1ccccc1,.,.,.,.,.
O=C(NCc1n[nH]c(=S)n1-c1ccc(Cl)c(Cl)c1)c1ccc(S(=O)(=O)N2CCCCC2)cc1,23.3,.,.,.,.
CN(C)C(=O)Cn1cnc2c(cnn2-c2ccc(F)cc2)c1=O,.,.,.,.,.
